FLuc inhib CS – Photinus pyralis luciferase inhibition counter-screen. P08659. ATPLite firefly luciferase biochemical luminescence, 10 min. inhibition, % at 10 µM. actives 1.5% (n = 200,000). AID 1006;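 active = inhibition above about 50% when tested at 10 µM, limit read from the data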
Target sequence (P08659 whole entry, looked up): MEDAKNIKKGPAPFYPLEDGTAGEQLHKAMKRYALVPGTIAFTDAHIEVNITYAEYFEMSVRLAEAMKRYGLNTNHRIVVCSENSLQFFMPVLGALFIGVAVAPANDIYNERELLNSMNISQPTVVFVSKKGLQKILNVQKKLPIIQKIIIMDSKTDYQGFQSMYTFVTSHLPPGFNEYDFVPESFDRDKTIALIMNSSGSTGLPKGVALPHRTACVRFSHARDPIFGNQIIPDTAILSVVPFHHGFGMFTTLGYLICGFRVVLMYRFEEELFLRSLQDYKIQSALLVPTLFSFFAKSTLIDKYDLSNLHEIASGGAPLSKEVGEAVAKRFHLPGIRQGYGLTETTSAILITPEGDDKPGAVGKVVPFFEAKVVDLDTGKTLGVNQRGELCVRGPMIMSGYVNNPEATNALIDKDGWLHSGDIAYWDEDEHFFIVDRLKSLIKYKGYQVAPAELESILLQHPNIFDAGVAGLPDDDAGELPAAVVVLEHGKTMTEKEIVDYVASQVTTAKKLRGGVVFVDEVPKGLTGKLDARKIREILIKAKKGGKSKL
PPC-1+TRAIL kill – kills PPC-1 cancer cells in the presence of TRAIL; PPC-1 cells + TRAIL, ATPLite viability luminescence; cell killing (% activity), % at 4 µM or 5 µM; actives 0.41% (n = 220,000);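 active = cell killing above 50% in the first pass at 4 µM, then a duplicate retest at 5 µM averaging 50% or more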
C8 TRAIL sens – caspase-8 TRAIL sensitization. NB7+C8 cells + TRAIL, ATPlite viability luminescence. inhibition (viability loss, TRAIL sensitization), % at 10 µM. actives 1% (n = 360,000);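 active = compounds causing at least 50% loss of cell viability in the single-dose screen, relative to plate controls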
FLuc act counter – firefly luciferase counter-screen for stimulation assays | P08659 | ATPlite luciferase biochemical, luminescence, 10 min; 0 = ATP-free wells, 1 = DMSO control | AID 1027 | activation factor at 10 µM | 200,000 tested, under 10 active;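 active = luciferase activation factor, scaled between plate controls, of at least 2 with compound at 10 µM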
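Material: luciferase plus luciferin reagent, cell-free. Medium: PBS buffer for ATP. Also added: ATP substrate, dispensed from a 10.24 µM working solution in PBS. Doses: test compounds dosed from 2 mM stocks in 100% DMSO. Incubation: 10 min post-reagent at room temperature. Technique: light output (luminescence). Read-out basis: luminescence gain marking luciferase activators.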
Platelet DG rel – platelet dense granule release activity. human platelet-rich plasma, SFLLRN dense granule ATP release, luminescence. inhibition, %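 (compounds screened at 7.5 µM in platelet-rich plasma)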. actives 0.22% (n = 300,000). AID 1663;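 active = mean replicate score, as percent of positive control, at or above 50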
A number is an active result; - = inactive; . = not tested or not shown. Compounds with a hit are over-represented: about 1.6% of the library has one in this group of screens.

SMILES | FLuc inhib CS | PPC-1+TRAIL kill | C8 TRAIL sens | FLuc act counter | Platelet DG rel
O=C(O)c1ccc2nc(-c3ccccc3)sc2c1 | - | - | - | - | -
O=C(Nc1ccc2c(c1)OCCO2)C1c2ccccc2OCC(=O)N1CCc1ccccc1 (stereo not drawn) | . | . | - | . | .
COc1ccc(N2Cc3ccccc3C2=O)cc1 | . | . | 67 | . | -
CCOc1ccc2nc(N3C(=O)CNC3=S)sc2c1 | . | - | 59 | . | -
O=c1ccc2c(ccc3ncccc32)o1 | . | . | - | . | .
Cc1ccc(C(=O)/C=C\C(=O)c2ccc(C)cc2)cc1 | - | - | - | - | -
Cc1ccc(-c2ccccc2NC(=O)CCl)o1 | - | - | 48 | - | -
CC(C)NC(=O)N(C)C[C@H]1Oc2ncc(Br)cc2C(=O)N([C@H](C)CO)C[C@@H]1C | . | . | - | . | .
CCOc1ccc(NC(=O)Nc2ccc3nsnc3c2)cc1 | - | - | - | - | -
COc1ccc(NC(=S)Nc2cccc3cnccc23)cc1 | - | 56.9 | - | - | -
NC(=O)c1oc2ccccc2c1NC(=O)c1ccc([N+](=O)[O-])o1 | . | . | 74.4 | . | -
CC(C)=NN/C(N)=N/C(=S)Nc1ccc(C)cc1 | 54 | - | - | - | -
CCc1nnc(NC(=O)CSc2nnc(Cc3cccn3C)n2CCOC)s1 | - | . | - | - | 52.4
CC(C)N=C1NN=C(c2cccs2)CS1 | - | - | - | - | -
CCOc1ccccc1C=C1SC(=S)N(CC)C1=O | . | . | 73 | . | .
Nc1ncnc2c1ccn2[C@H]1CN(Cc2ccc3c(c2)OCO3)C[C@@H](COC(=O)c2ccccc2)O1 | . | . | - | . | .
Nc1ccc(-c2nc3ccccc3o2)cc1 | . | . | - | . | -
COc1ccc(S(=O)(=O)NNS(=O)(=O)c2ccc(OC)c(OC)c2)cc1OC | . | . | - | . | .
COC(=O)[C@@]12C[C@@H](CC(=O)NCCCCc3ccccc3)C(=O)N(Cc3ccc4c(c3)OCO4)C1=CCC(C)(C)C2 | . | . | - | . | .
COc1cccc(NC(=O)CSc2ncnc3c2oc2ccccc23)c1 | - | - | - | - | -
COc1ccc(-c2cn3cc(C(F)(F)F)cc(Cl)c3n2)cc1 | - | - | - | - | -
CC(C)C(NC(=O)OCc1ccccc1)C(=O)NC(Cc1c[nH]c2ccccc12)C(=O)O (stereo not drawn) | . | . | - | . | .
CC(C)=CC(=O)Nc1ccccc1C(N)=O | - | - | - | - | -
COCCCNC(=S)N/N=C/c1ccc2c(c1)OCO2 | . | - | - | . | -
CCCc1cc(C(=O)N/N=C/c2ccc(CC)s2)c2ccccc2n1 | - | - | 51 | - | -
SMILES | FLuc inhib CS | PPC-1+TRAIL kill | C8 TRAIL sens | FLuc act counter | Platelet DG rel
COc1cccc(CSc2nc3ccccc3[nH]2)c1 | 66.7 | - | - | - | -
Cc1ccc(NC(=O)N2CCCc3ccccc32)cc1 | - | - | - | - | -
CCOc1ccc(Cl)cc1-c1cc(C(=O)NCc2cc(C(F)(F)F)cc(C(F)(F)F)c2)[nH]n1 | . | . | - | . | .
COc1ccc2c(c1)CC/C(=C\c1ccc(OC)c(Cn3cccn3)c1)C2=O | - | - | - | - | -
Cc1ccc2sc(N(CCCN(C)C)C(=O)c3ccc(S(=O)(=O)N4CCc5ccccc5C4)cc3)nc2c1C | . | . | 75.9 | . | -
Cc1cc2nc(N3C(=O)CNC3=S)sc2cc1C | 82 | - | 57 | - | -
O=C(NCc1ccccc1)C(c1cc2ccccc2o1)n1c(=O)c(-c2ccco2)nc2ccccc21 (stereo not drawn) | . | . | - | . | .
Cc1cccc(C)c1NC(=O)C1c2ccccc2OCC(=O)N1Cc1cccnc1 (stereo not drawn) | . | . | - | . | .
c1cncc(-c2nc3ccccc3s2)c1 | . | - | - | . | -
Cc1cc(O)ccc1-c1cccc2nccn12 | . | . | - | . | .
Fc1ccccc1-c1nc2ccccc2[nH]1 | 55 | - | - | - | -
Cc1ccccc1C(=O)N1CCN(c2ccc(NC(=O)c3ccc([N+](=O)[O-])o3)cc2)CC1 | . | . | 71 | . | -
CCc1ccc(OCC(=O)N/N=C(\C)c2ccc(-n3ccnc3)cc2)cc1 | 72.3 | - | - | - | -
